The subject of data set [1] is Mycobacterium tuberculosis. In words: Antitubercular activity against Mycobacterium tuberculosis H37Rv assessed as bacterial growth inhibition by MABA. It is filed as functional. Background: Alamar Blue is a resazurin reagent that responds to reducing activity.
In another data set the test system is HEK293. Kind of data set: Cytotoxicity against human HEK293 cells assessed as reduction in cell viability incubated for 48 hrs by CCK8 assay. Type of data set: cell-based. Particulars: HEK293, 48 h. (In general: Tetrazolium assays rely on reduction of a dye to a coloured formazan, in cell work by metabolically active cells.)
Data set [2] in a line: AUC (0 to t) in Sprague-Dawley rat at 40 mg/kg, po measured upto 8 hrs by LC-MS/MS analysis. Type of data set: ADME, organism-based. Further details: route oral, dose 40 mg/kg, time <=8. Particulars: in vivo. The essentials: (§1)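 Male SPF SD rats (180–220 g), fasted overnight, fed 4 h post-dose; single 40 mg/kg oral dose suspended in 5% DMSO/10% Solutol/85% water; n=3. Jugular blood at 0.25–8 h, plasma protein precipitated with MeOH containing internal standard, analysed by LC-MS/MS; AUC, Cmax, Tmax, MRT from plasma concentration data; mean ± SD.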

A short description of data set [3]: Selectivity index, ratio of IC50 for human HEK293 cells to MIC for Mycobacterium tuberculosis. Particulars: read-out: Selectivity Index. Type of data set: toxicity. The essentials: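 Ratio of HEK-293 IC50 (µM) to anti-Mtb MIC (µM).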
Data set [4] can be described thus: Cmax in Sprague-Dawley rat at 40 mg/kg, po measured upto 8 hrs by LC-MS/MS analysis. Further details: route oral, dose 40 mg/kg, time <=8. Particulars: in vivo. Type of data set: ADME, organism-based. The procedure, abridged: as §1
A short description of data set [5]: Mean residence time in Sprague-Dawley rat at 40 mg/kg, po measured upto 8 hrs by LC-MS/MS analysis. Type of data set: ADME, organism-based. Particulars: in vivo. The essentials:
as §1

A short description of data set [6]: Tmax in Sprague-Dawley rat at 40 mg/kg, po measured upto 8 hrs by LC-MS/MS analysis. Type of data set: ADME, organism-based. Particulars: in vivo. The essentials:
as §1

In data set [7] the test system is Klebsiella pneumoniae. In words: Antibacterial activity against ESBLs positive Klebsiella pneumoniae ATCC 700603 assessed as bacterial growth inhibition incubated for 18 hrs by agar dilution method. Type of data set: functional. A general note: In agar dilution, organisms are placed on agar that contains the substance at set levels.
For data set [8], the system named is Staphylococcus aureus. In words: Antibacterial activity against methicillin-sensitive Staphylococcus aureus ATCC 29213 assessed as bacterial growth inhibition incubated for 18 hrs by agar dilution method. It is filed as functional.
Data set [9] can be described thus: Acute toxicity in BALB/c mouse at 1000 mg/kg, po measured after 7 days. It is filed as organism-based. Particulars: in vivo, 168 h, time 7 day. The essentials: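 SPF female BALB/c mice, 18–22 g, groups of six; single 1000 mg/kg oral gavage in 0.5% CMC-Na; housed at 20–24°C; surviving mice counted over the observation period (14 days per methods, 7 days per results text).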

Data set [10] has as its system Acinetobacter calcoaceticus. Kind of data set: Antibacterial activity against Acinetobacter calcoaceticus ATCC 19606 assessed as bacterial growth inhibition incubated for 18 hrs by agar dilution method. It is filed as functional.
The subject of a further data set is Enterococcus faecium. In words: Antibacterial activity against vancomycin-resistant Enterococcus faecium ATCC 700221 assessed as bacterial growth inhibition incubated for 18 hrs by agar dilution method. Type of data set: functional.
Data set [11] concerns Klebsiella pneumoniae. Kind of data set: Antibacterial activity against ESBLs negative Klebsiella pneumoniae 7 assessed as bacterial growth inhibition incubated for 18 hrs by agar dilution method. Type of data set: functional.
The next data set deals with Pseudomonas aeruginosa. In words: Antibacterial activity against Pseudomonas aeruginosa ATCC 27853 assessed as bacterial growth inhibition incubated for 18 hrs by agar dilution method. Type of data set: functional.
Data set [12] relates to Staphylococcus epidermidis. Kind of data set: Antibacterial activity against methicillin-sensitive Staphylococcus epidermidis ATCC 12228 assessed as bacterial growth inhibition incubated for 18 hrs by agar dilution method. It is filed as functional.
The test system of data set [13] is Staphylococcus aureus. In words: Antibacterial activity against methicillin-resistant Staphylococcus aureus ATCC 33591 assessed as bacterial growth inhibition incubated for 18 hrs by agar dilution method. It is filed as functional.
The subject of a further data set is Escherichia coli. In words: Antibacterial activity against ESBLs negative Escherichia coli ATCC 25922 assessed as bacterial growth inhibition incubated for 18 hrs by agar dilution method. It is filed as functional.
In a further data set the test system is Enterococcus faecalis. In words: Antibacterial activity against Vancomycin-susceptible Enterococcus faecalis ATCC 29212 assessed as bacterial growth inhibition incubated for 18 hrs by agar dilution method. It is filed as functional.

Data on 33 compounds can be found in ChEMBL document CHEMBL4706616, “Design, synthesis, and evaluation of substituted 2-acylamide-1,3-benzo[d]zole analogues as agents against MDR- and XDR-MTB” (Eur J Med Chem, 2021).

A word on the MIC: it is the lowest concentration that inhibits growth of the organism. The term IC50 denotes the concentration at which inhibition is half-maximal. The term AUC(0-t) denotes exposure summed from dosing to a finite time, without extrapolation to infinity. Read a low AUC(0-t) as low exposure. By Cmax is commonly meant the highest concentration seen after dosing. A word on the MRT: it is the average time that molecules of a dose stay in the body. In general, Tmax refers to the time at which the peak concentration occurs.

Values after ≈ are worked out from the molar mass of the structure shown. Some results are limits rather than exact numbers.

Turning to `O=C(Nc1nc2ccccc2o1)c1ccc(Cl)s1`, the MIC in [1] was 14.3 µM (≈ 4 µg/mL).
For the compound `Cc1nnsc1C(=O)Nc1nc2cc(-c3cccnc3)ccc2o1`, the concentration for half-maximal inhibition (IC50) in the data set with HEK293 was determined as 54.9 µM. Moreover, in [1], the minimal inhibitory concentration (MIC) was determined as 2.96 µM (≈ 0.999 µg/mL).
On to `Cc1nnsc1C(=O)Nc1nc2c(-c3ccccn3)cccc2o1`, for which the MIC in [1] came out at 23.7 µM (≈ 8 µg/mL).
In the case of `Cc1nnsc1C(=O)Nc1nc2c(ccc3cccnc32)o1`, in data set [1], the MIC turned out to be 103 µM (≈ 32 µg/mL).
As for `Cc1nnsc1C(=O)Nc1nc2ccc(Cl)cc2o1`, in the data set with HEK293, the IC50 came out at 7.14 µM. Also, the MIC in [1] worked out at 0.42 µM (≈ 0.124 µg/mL).
The corresponding values for `Cc1nnsc1C(=O)Nc1nc2cc(F)ccc2o1` are 42 µM and 0.45 µM (≈ 0.125 µg/mL).
With `Cc1nnsc1C(=O)Nc1nc2c(Oc3ncccn3)cccc2o1`, in data set [2], the area under the curve AUC(0-t) at 8 h stood at 38 ng·h/mL. In addition, the IC50 in the data set with HEK293 is more than 100 µM. In data set [1], the MIC is 2.82 µM (≈ 0.999 µg/mL). The selectivity ratio in data set [3] was more than 18. The Cmax in data set [4] turned out to be 6.93 ng/mL. In data set [5], this compound returned a mean residence time (MRT) of 4.12 h. The Tmax in data set [6] amounted to 2.83 h.
Turning to `Cc1nnsc1C(=O)Nc1nc2c(OCc3ccccn3)cccc2o1`, the IC50 with HEK293 came to 61.8 µM. Moreover, the minimal inhibitory concentration (MIC) in data set [1] turned out to be 5.44 µM (≈ 2 µg/mL).
The corresponding values for `Cc1nnsc1C(=O)Nc1nc2cc(Br)ccc2o1` are 45 µM and 2.95 µM (≈ 1 µg/mL).
For `COC(=O)c1ccc(-c2ccc3oc(NC(=O)c4snnc4C)nc3c2)cc1`, the MIC in data set [1] was 1.27 µM (≈ 0.501 µg/mL).
Turning to `O=C(Nc1nc2ccccc2o1)c1ccco1`, the half-maximal inhibitory concentration (IC50) with HEK293 is more than 100 µM. Further, the MIC in data set [1] was found to be 17.5 µM (≈ 4 µg/mL).
`Cc1nnsc1C(=O)Nc1nc2cc(C(C)(C)C)ccc2o1`: the MIC with Klebsiella pneumoniae [7] is more than 405 µM; with Staphylococcus aureus [8], 6.32 µM (≈ 2 µg/mL); in data set [10], more than 405 µM; with Enterococcus faecium, 12.6 µM (≈ 4 µg/mL); with Klebsiella pneumoniae [11], more than 405 µM; in data set [1], 0.4 µM (≈ 0.127 µg/mL). Besides, the minimum inhibitory concentration (MIC) in the data set with Pseudomonas aeruginosa is more than 405 µM; in data set [12], 6.32 µM (≈ 2 µg/mL); in the data set on Staphylococcus aureus [13], 6.32 µM (≈ 2 µg/mL); in the data set with Escherichia coli, more than 405 µM; in the data set with Enterococcus faecalis, 12.6 µM (≈ 4 µg/mL). Further, the Activity entry in [9] was “Non-Toxic”. Besides, in [2], the AUC(0-t) at 8 h stood at 24800 ng·h/mL. The half-maximal inhibitory concentration (IC50) in the data set with HEK293 was 6.73 µM. Also, in [3], the selectivity ratio came to 17. The same compound gave a peak concentration (Cmax) in data set [4] of 6840 ng/mL. Besides, the MRT in data set [5] is 5.26 h. Moreover, in [6], the time to peak (Tmax) was not below 8 h.
For the compound `Cc1nnsc1C(=O)Nc1nc2cc(-c3ccccn3)ccc2o1`, the MIC in the data set on Klebsiella pneumoniae [7] is more than 379 µM; in the data set on Staphylococcus aureus [8], 5.93 µM (≈ 2 µg/mL); in data set [10] it was more than 379 µM; in the data set on Enterococcus faecium, 5.93 µM (≈ 2 µg/mL); in the data set with Klebsiella pneumoniae [11] it was more than 379 µM; in data set [1], 0.74 µM (≈ 0.25 µg/mL). Moreover, the minimal inhibitory concentration (MIC) with Pseudomonas aeruginosa is more than 379 µM; in [12], 2.96 µM (≈ 0.999 µg/mL); in the data set on Staphylococcus aureus [13], 1.48 µM (≈ 0.499 µg/mL); in the data set with Escherichia coli, more than 379 µM; with Enterococcus faecalis it was 11.9 µM (≈ 4 µg/mL). Moreover, in data set [9], the Activity result is given as “Non-Toxic”. Further, the AUC(0-t) at 8 h in [2] is 27800 ng·h/mL. Besides, in the data set on HEK293, the IC50 was more than 100 µM. For the same compound, the selectivity ratio in data set [3] is more than 270. The Cmax in data set [4] was 9050 ng/mL. The MRT in data set [5] worked out at 5.59 h. Also, in [6], the Tmax was not below 8 h.
Turning to `Cc1nnsc1C(=O)Nc1nc2cc(-c3cnn(C)c3)ccc2o1`, the MIC in data set [1] was 1.47 µM (≈ 0.5 µg/mL).
`Cc1ccc2oc(NC(=O)c3snnc3C)nc2c1`: the IC50 with HEK293 came to 21.9 µM. Also, the MIC in data set [1] turned out to be 1.82 µM (≈ 0.499 µg/mL).
As for `COC(=O)c1ccc2oc(NC(=O)c3snnc3C)nc2c1`, the MIC in [1] came out at 3.14 µM (≈ 1 µg/mL).
In the case of `Cc1nnsc1C(=O)Nc1nc2cc(N3CCOCC3)ccc2o1`, the half-maximal inhibitory concentration (IC50) with HEK293 worked out at 18.3 µM. Moreover, the MIC in data set [1] was found to be 11.6 µM (≈ 4 µg/mL).
For `Cc1nnsc1C(=O)Nc1nc2ccccc2[nH]1` the same measures were more than 100 µM and 30.9 µM (≈ 8 µg/mL).
The corresponding values for `Cc1nnsc1C(=O)Nc1nc2c(ccc3ccccc32)o1` are 80.9 µM and 103 µM (≈ 32 µg/mL).
`Cc1nnsc1C(=O)Nc1nc2cc(Cl)ccc2o1`: the Activity entry in data set [9] is given as “Non-Toxic”. Further, the IC50 with HEK293 was 6.65 µM. Also, in data set [1], the minimal inhibitory concentration (MIC) is 0.42 µM (≈ 0.124 µg/mL). Also, in data set [3], the selectivity ratio is 4.
`Cc1nnsc1C(=O)Nc1nc2c(Br)cccc2o1`: the 50% inhibitory concentration (IC50) in the data set on HEK293 was determined as 10.6 µM. The MIC in data set [1] came to 1.47 µM (≈ 0.499 µg/mL).
The corresponding values for `O=C(Nc1nc2ccccc2o1)c1cccs1` are 81.9 µM and 16.4 µM (≈ 4 µg/mL).
In the case of `Cc1nnsc1C(=O)Nc1nc2ccccc2s1`, the IC50 in the data set with HEK293 was more than 100 µM. For the same compound, in [1], the MIC was 28.9 µM (≈ 8 µg/mL).
For `Cc1nnsc1C(=O)Nc1nc2ccccc2o1` the same measures were 19.6 µM and 0.48 µM (≈ 0.125 µg/mL).
With `Cc1nnsc1C(=O)Nc1nc2cc(-c3ccncc3)ccc2o1`, the MIC in data set [1] amounted to 1.48 µM (≈ 0.499 µg/mL).
With `Cc1nnsc1C(=O)Nc1nc2ncccc2o1`, in the data set with HEK293, the concentration for half-maximal inhibition (IC50) is 15.2 µM. The minimum inhibitory concentration (MIC) in [1] is 7.66 µM (≈ 2 µg/mL).
The corresponding values for `Cc1nnsc1C(=O)Nc1nc2c(ccc3ncccc32)o1` are 59 µM and 103 µM (≈ 32 µg/mL).
For `Cc1nnsc1C(=O)Nc1nc2ccc(C(C)(C)C)cc2o1` the same measures were 2.42 µM and 3.16 µM (≈ 1 µg/mL).
On to `O=C(Nc1nc2ccccc2o1)c1ccccc1`, for which the 50% inhibitory concentration (IC50) with HEK293 was more than 100 µM. Also, the MIC in data set [1] is 269 µM (≈ 64 µg/mL).
As for `CC[C@@H](CO)NCCN[C@@H](CC)CO` [ETHAMBUTOL], the MIC in data set [1] was less than 2.45 µM.
On the same count and under the same terms, with `NNC(=O)c1ccncc1` [ISONIAZID] the figure was less than 3.65 µM.
Same read-out and setting: with `CO[C@H]1/C=C/O[C@@]2(C)Oc3c(C)c(O)c4c(O)c(c(/C=N/N5CCN(C)CC5)c(O)c4c3C2=O)NC(=O)/C(C)=C\C=C\[C@H](C)[C@H](O)[C@@H](C)[C@@H](O)[C@@H](C)[C@H](OC(C)=O)[C@@H]1C` [RIFAMPIN] the figure was less than 0.61 µM.
Consider `CN[C@@H]1[C@H](O[C@H]2[C@H](O[C@H]3[C@H](O)[C@@H](O)[C@H](N=C(N)N)[C@@H](O)[C@@H]3N=C(N)N)O[C@@H](C)[C@]2(O)C=O)O[C@@H](CO)[C@H](O)[C@H]1O` [STREPTOMYCIN], for which the MIC in data set [1] is less than 0.69 µM.
